# Laboratory results published in PubChem BioAssay AID540295 (The Scripps Research Institute Molecular Screening Center, 2011).
# Out of some 360,000 compounds screened, about 1,700 (0.47%) were called active. The sample as a whole holds a higher share of actives than the screen did. Values without a mark were called inactive.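 Rule for the calls: active = inhibition above its plate's cutoff, the mean of tested wells on that plate plus 3 SD (cut at about 29% in these data); inactive = the rest.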
# Target: Melanocortin receptor 4 (Homo sapiens) (UniProt P32245)
# Sequence (P32245 whole entry, looked up): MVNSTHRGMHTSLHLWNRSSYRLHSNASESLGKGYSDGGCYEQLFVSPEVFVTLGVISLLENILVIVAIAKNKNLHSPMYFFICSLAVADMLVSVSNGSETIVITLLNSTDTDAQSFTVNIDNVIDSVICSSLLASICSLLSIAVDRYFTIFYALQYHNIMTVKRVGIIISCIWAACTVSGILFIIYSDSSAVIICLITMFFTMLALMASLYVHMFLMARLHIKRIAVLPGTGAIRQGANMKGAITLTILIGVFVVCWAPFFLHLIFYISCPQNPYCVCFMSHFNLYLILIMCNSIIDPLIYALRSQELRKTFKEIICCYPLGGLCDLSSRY
# Experiment: blockers of MC4R Gs-cAMP response – cell-based, TR-FRET, antagonist arm of biased-ligand search, primary screen (AID 540295);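 note: 0% = Melanotan II alone and 100% = Melanotan II plus saturating MCL0020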
# Details: MC4R-expressing cells, MTII-stimulated cAMP, LANCE TR-FRET; at 6.5 µM; stronger effect = higher value
# Outline: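 Material: U2OS-MC4R stable cell line | Reagent: Melanotan II challenge after compound preincubation | Doses: One concentration, 6.5 µM nominal | Incubation: 30-min compound preincubation, 1-h Melanotan II challenge, 1-h detection, room temperature | Signal: TR-FRET cAMP assay | Replicates: One well per compound, no replicates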
row,Compound,inhibition
1,Cc1ccc(S(=O)(=O)N(C)CC(=O)OCC(=O)Nc2ccccc2)cc1,34.1% (active)
2,C=CCn1c(SCC(=O)c2c(N)n(C)c(=O)n(C)c2=O)nc2sc(CC)cc2c1=O,8.69%
3,Cc1ccc(OCC(=O)Nc2cccc3c2CCCC3)cc1C,5.28%
4,O=C(N/C(=C\c1ccc(O)cc1)C(=O)N1CCCCC1)c1ccccc1,2.84%
5,NC1=NC2(CCCCC2)N(c2ccc(F)cc2F)C(N)=N1,1.15%
6,O=C(Cc1ccccc1)Nc1c(C(=O)N2CCCCCC2)cnn1-c1ccccc1,1.13%
7,Cn1cccc1C1(C(F)(F)F)NCCNC1=O (centres undefined),1.67%
8,CCc1nc2ccc(C(=O)N3CCC(O)(Cc4ccccc4)CC3)cn2c1N(C)C(=O)Cc1ccccc1,9.63%
9,Cc1ccc(NC(=O)C(C)OC(=O)Cc2c[nH]c3ccccc23)cc1S(=O)(=O)N1CCOCC1 (centres undefined),28.7% (active)
10,CCN(CCCNC(=O)C1CCN(S(=O)(=O)c2cnc[nH]2)CC1)c1ccccc1,17.3%
11,CCOC(=O)C1(C)CCCN(C(=O)c2ccc(F)c(Cl)c2)C1 (centres undefined),-0.84%
12,O=C(O)c1n[nH]nc1-c1ccccc1,3.02%
13,O=C(COc1ccc(-n2cnnn2)cc1)Nc1ccccc1Cl,-4.5%
14,O=S(=O)(NCc1ccco1)c1cnc(Cl)c(Cl)c1,44.9% (active)
15,COc1ccc(S(=O)(=O)N(C)CC(=O)NCCCN2CCOCC2)cc1Cl,8.85%
16,C[C@@H](NC(=O)c1nc[nH]c1C(=O)N1CCN(C(=O)OC(C)(C)C)CC1)c1ccccc1,15.2%
17,COc1ccc(S(=O)(=O)N2CCSCC2)cc1,2.98%
18,CCOc1ccc(-c2nc(N)ncc2-c2ccccc2OC)c(O)c1,-2.31%
19,CCC1CCCCN1C(=S)Nc1ccc(S(=O)(=O)Nc2ncccn2)cc1 (centres undefined),-1.16%
20,CC[C@@H]1Cc2cc(O)ccc2C2=C1c1ccc(O)cc1C[C@H]2CC,10.4%
21,Cc1ccc(C)c(NC2=NCC(=O)N2c2ccc3c(c2)OCCO3)c1,-2.27%
22,Cc1cccc(-n2ncc(Cl)c(Cl)c2=O)c1,27.8%
23,CC(C)(C)C1CCC(OC(=O)CCC(=O)Nc2ccccc2)CC1 (centres undefined),2.76%

row,Compound,inhibition
1,CCCOc1ccc(F)cc1-c1cc(C(=O)Nc2ccc(F)c(Cl)c2)[nH]n1,3.21%
2,Cc1c(CNCCc2ccccc2)c(C(=O)O)c(C)n1-c1ccccc1,11.5%
3,CN(C)S(=O)(=O)c1ccc(NC(=O)COC(=O)Cn2[nH]c(=O)c3ccccc3c2=O)cc1,9.38%
4,CCN(CC(=O)NCCCN1CCOCC1)S(=O)(=O)c1cc(Cl)ccc1Cl,30.2% (active)
5,Cc1ccc(C)c(S(=O)(=O)N2CCCOC2CNC(=O)C(=O)NC2CCCCC2)c1 (centres undefined),4.1%
6,CN(CC(=O)NCC(c1ccccc1)N1CCCC1)S(=O)(=O)c1ccc(Cl)cc1 (centres undefined),-2.78%
7,CCOc1ccc(Nc2nc(Cl)nc(N3CCN(c4ccc(OC)cc4)CC3)n2)cc1,29.1% (active)
8,CN(C)C(CNC(=O)CCCOc1ccccc1)c1ccco1 (centres undefined),29.7% (active)
9,Cc1ccc(C)c(NS(=O)(=O)c2ccc(OCC(=O)NCc3cccnc3)cc2)c1,-2.79%
10,Cc1cc(-n2cnc(-c3cn(C)nc3C)n2)no1,3.28%
11,Cc1ccc(Nc2cc(C)nc3c(C)ccc([N+](=O)[O-])c23)cc1,-5.69%
12,O=C(CSc1c2c(nc3ccc(Cl)cc13)CCCC2)NCc1ccco1,11.1%
13,Cc1ccc(NC(=O)CCCNC(=O)c2ccc(Cl)cc2)cc1S(=O)(=O)N1CCOCC1,-7.04%
14,O=C(Nc1ccccc1C(=O)N1CCCCCC1)c1ccccc1Cl,2.65%
15,O=C(CCNC(=O)c1ccc([N+](=O)[O-])cc1)Nc1ccccc1N1CCOCC1,17.3%
16,Cn1c(=O)c2c(nc(N3CCCCCC3)n2CC(O)COc2ccc(Cl)cc2)n(C)c1=O (centres undefined),19.6%
17,CCn1c2ccccc2c2cc(NC(=S)N3CCOCC3)ccc21,-0.62%
18,CCOC(=O)CSc1nc(C)c(Oc2ccc(Cl)cc2Cl)c(=O)[nH]1,5.59%
19,COc1ccc2sc(-c3ccc(S(C)(=O)=O)cc3)c(C#Cc3cncn3C)c2c1,12.3%
20,Cc1ccc(C)c(S(=O)(=O)N2CCN(CC(=O)Nc3ccc([N+](=O)[O-])cc3)CC2)c1,34.2% (active)
21,CNC(=O)C1CN(C(=O)c2cccc(S(=O)(=O)N3CCc4ccccc43)c2)c2ccccc2O1 (centres undefined),5.06%
22,COc1ccc(C(=O)N2CCCCC2c2cc(C(=O)Nc3ccc(F)c(Cl)c3)no2)cc1 (centres undefined),16.2%
23,Cc1cccc(OCC(O)Cn2c(N3CCCCC3)nc3c2c(=O)[nH]c(=O)n3C)c1 (centres undefined),32.4% (active)

row,Compound,inhibition
1,COc1ccc(CCNC(=O)CN2C(=O)COc3ccc(S(=O)(=O)N4CCCC4)cc32)cc1OC,3.63%
2,CCOc1ccc(OCC(=O)Nc2c3c(nn2C(C)(C)C)CS(=O)(=O)C3)cc1,1.77%
3,Cc1cc(=O)oc2c3c(cc(OCC(=O)NCC(O)c4ccccc4)c12)OC(C)(C)CC3 (centres undefined),14.2%
4,O=C(NCC1CCCO1)c1ccc(S(=O)(=O)Nc2ccc(F)cc2)cc1 (centres undefined),1.8%
5,Cn1nc(C(F)(F)F)cc1C(=O)O,-0.27%
6,COc1ccc(-c2ccc(CCC(=O)O)n2NC(=O)c2ccc(C(C)(C)C)cc2)cc1,11.2%
7,Cc1c(Cl)cccc1NC(=O)[C@@]1(CC(=O)O)CC(/C=C/c2ccccc2)=NO1,38.9% (active)
8,CC(=O)Nc1ccc(C=Cc2ccc([N+](=O)[O-])cc2)cc1,1.16%
9,CSc1nnc(NC(=O)c2nc(S(=O)(=O)Cc3ccc(C)cc3)ncc2Cl)s1,44.6% (active)
10,CN(CC(=O)NCCc1ccccn1)S(=O)(=O)c1ccc(Cl)cc1,30.3% (active)
11,Cc1ccc2c(cnn2C(=O)CCC(=O)NC2CCCC2)c1,-3.58%
12,Cc1cc(=O)oc2c3c(cc(OCC(=O)NCc4ccccn4)c12)OC(C)(C)CC3,-0.73%
13,CCc1c(C)[nH]c(=S)c(C#N)c1C,14.3%
14,COc1ccc(/C=N/n2c(C)cc(C)cc2=O)cc1,5.08%
15,CC1=NN(C(C)C)C(=O)C1,6.17%
16,S=C(NC1CCCCC1)NN1CCOCC1,7.17%
17,CC(=O)CSc1nc(CCc2ccccc2)c(C#N)c(=O)[nH]1,7.06%
18,Cc1csc(/N=C/N(C)C)c1C#N,1.05%
19,Cc1ccc(NC(=O)C2CC2c2ccccc2)cc1 (centres undefined),0.14%
20,Cc1ccc(CSc2nnc(-c3cnccn3)n2C)cc1,29.1% (active)
21,Cc1ccc(S(=O)(=O)CCC(=O)OCc2ccccc2)cc1,3.4%
22,O=C(c1ccccc1)N1CCN(c2cc(-c3ccccc3)nc3cc(-c4cccc(Cl)c4)nn23)CC1,1.52%
23,CCOc1ccc(S(=O)(=O)NCc2ccc3c(c2)OCO3)cc1C,3.78%

row,Compound,inhibition
1,Cc1ccc(OCC(=O)Nc2ccc(NC(=O)c3cccs3)cc2)c(C)c1,29.7% (active)
2,O=C(Nc1nnc(Cc2ccccc2)s1)c1cnccn1,20.4%
3,O=C1CCC(=O)N(c2ccccc2)N1,22.5%
4,COC(=O)C[C@H]1C[C@@H]2c3cc(N(C)C)ccc3O[C@@H]2[C@H](CO)O1,13%
5,COC(=O)c1ccc(CSc2ccc(S(=O)(=O)N3CCCCC3)cn2)cc1,0.99%
6,CCN(CC)C(=O)C1CCCN(Cc2cccc(Cl)c2)C1 (centres undefined),-1.5%
7,O=C(N/N=C\c1ccc(-c2ccc(Cl)c(Cl)c2)o1)C(=O)N1CCCC1,4.11%
8,Cc1ccc(S(=O)(=O)N(C)CC(=O)OCC(=O)N2CC(=O)Nc3ccccc32)cc1,33.9% (active)
9,O=C(c1ccc(Cl)c(S(=O)(=O)N2CCCCCC2)c1)N1CCN(c2ccc(O)cc2)CC1,-1.58%
10,Cc1ccc(C)c(OCCC(=O)OCC(=O)c2ccc3c(c2)NC(=O)CO3)c1,2.21%
11,Cc1ccc(NC(=O)COC(=O)C2CC2)cc1S(=O)(=O)N1CCOCC1,5.97%
12,CC(C)(C)OC(=O)N1CCC(NC(=O)c2[nH]cnc2C(=O)N[C@@H](Cc2ccccc2)C(=O)OCc2ccccc2)CC1,35.5% (active)
13,C/C(=N\OCC(=O)Nc1ccc(Br)cc1)c1cccs1,-1.35%
14,O=C1/C(=C\c2ccc([N+](=O)[O-])cc2)CS(=O)(=O)C/C1=C/c1ccc([N+](=O)[O-])cc1,34.6% (active)
15,CCN1CCN(C(=O)CN(C)S(=O)(=O)c2ccc(OC)cc2)CC1,9.54%
16,COc1ccc(/C=C/C(=O)c2c(O)cc(OC)cc2OC)cc1,-19.9%
17,O=c1c2cc(Br)ccc2nc(-c2cccc(Cl)c2)n1O,2.37%
18,NC1=NC(=O)C(Cc2cccc(Cl)c2)S1 (centres undefined),6.88%
19,NC(=O)CSc1nnc(NC(=O)c2ccc(Br)o2)s1,-2.81%
20,O=C(NC1=CC(=O)c2ccccc2C1=O)c1ccccc1,34.6% (active)
